Calls of active or inactive are those of the source. The calls are words filed in the database; no cut-off is given here.
Assays:
L1210 [1] = experiment: Antitumor activity against mouse L1210 cells allografted in mouse assessed as tumor inhibition at 16 mg/kg, ip qd for 8 days relative to control; format: functional; details: route intraperitoneal
Summary of the method: (§1)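 L1210 leukemia, 10⁶ cells per mouse implanted ip. Dosing ip once daily for 8 days from day 1, with solutions prepared fresh daily. Read-out: median survival time as %T/C = (MST treated/MST control) × 100, with T/C > 125 taken as significant inhibition. Survivors counted at 30 days, six mice per dose.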

L1210 [2] = experiment: Antitumor activity against mouse L1210 cells allografted in mouse assessed as median survival time at 32 mg/kg, ip qd for 8 days relative to control; format: functional; details: route intraperitoneal; summary of the method: as §1
L1210 [3] = experiment: Antitumor activity against mouse L1210 cells allografted in mouse assessed as tumor inhibition at 0.5 mg/kg, ip qd for 8 days relative to control; format: functional; details: route intraperitoneal; summary of the method: as §1
L1210 [4] = experiment: Antitumor activity against mouse L1210 cells allografted in mouse assessed as mouse survival after 30 days at 0.5 mg/kg, ip qd for 8 days relative to control; format: functional, organism-based; set-up: dose 0.5 mg/kg
Summary of the method: (§2)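 L1210 leukemia, 10⁶ cells implanted ip per mouse. Dosing ip once daily for 8 days starting day 1, with solutions prepared fresh daily. Six mice per dose level. Survivors counted at day 30. Median survival time also recorded as %T/C = (MST treated/MST control) × 100, with T/C > 125 taken as significant.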

L1210 [5] = experiment: Antitumor activity against mouse L1210 cells allografted in mouse assessed as mouse survival after 30 days at 0.25 mg/kg, ip qd for 8 days relative to control; format: functional, organism-based; set-up: dose 0.25 mg/kg; summary of the method: as §2
L1210 [6] = experiment: Antitumor activity against mouse L1210 cells allografted in mouse assessed as tumor inhibition at 0.25 mg/kg, ip qd for 8 days relative to control; format: functional; details: route intraperitoneal; summary of the method: as §1
L1210 [7] = experiment: Antitumor activity against mouse L1210 cells allografted in mouse assessed as tumor inhibition at 2 mg/kg, ip qd for 8 days relative to control; format: functional; details: route intraperitoneal; summary of the method: as §1
L1210 [8] = experiment: Antitumor activity against mouse L1210 cells allografted in mouse assessed as mouse survival after 30 days at 32 mg/kg, ip qd for 8 days relative to control; format: functional, organism-based; set-up: dose 32 mg/kg; summary of the method: as §2
L1210 [9] = experiment: Antitumor activity against mouse L1210 cells allografted in mouse assessed as tumor inhibition at 8 mg/kg, ip qd for 8 days relative to control; format: functional; details: route intraperitoneal; summary of the method: as §1
L1210 [10] = experiment: Antitumor activity against mouse L1210 cells allografted in mouse assessed as mouse survival after 30 days at 16 mg/kg, ip qd for 8 days relative to control; format: functional, organism-based; set-up: dose 16 mg/kg; summary of the method: as §2
L1210 [11] = experiment: Antitumor activity against mouse L1210 cells allografted in mouse assessed as tumor inhibition at 4 mg/kg, ip qd for 8 days relative to control; format: functional; details: route intraperitoneal; summary of the method: as §1
L1210 [12] = experiment: Antitumor activity against mouse L1210 cells allografted in mouse assessed as mouse survival after 30 days at 1 mg/kg, ip qd for 8 days relative to control; format: functional, organism-based; set-up: dose 1 mg/kg; summary of the method: as §2
L1210 [13] = experiment: Antitumor activity against mouse L1210 cells allografted in mouse assessed as mouse survival after 30 days at 2 mg/kg, ip qd for 8 days relative to control; format: functional, organism-based; set-up: dose 2 mg/kg; summary of the method: as §2
L1210 [14] = experiment: Antitumor activity against mouse L1210 cells allografted in mouse assessed as tumor inhibition at 1 mg/kg, ip qd for 8 days relative to control; format: functional; details: route intraperitoneal; summary of the method: as §1
L1210 [15] = experiment: Antitumor activity against mouse L1210 cells allografted in mouse assessed as mouse survival after 30 days at 8 mg/kg, ip qd for 8 days relative to control; format: functional, organism-based; set-up: dose 8 mg/kg; summary of the method: as §2
L1210 [16] = experiment: Antitumor activity against mouse L1210 cells allografted in mouse assessed as mouse survival after 30 days at 4 mg/kg, ip qd for 8 days relative to control; format: functional, organism-based; set-up: dose 4 mg/kg; summary of the method: as §2
L1210 [17] = experiment: Antitumor activity against mouse L1210 cells allografted in mouse assessed as mouse survival after 30 days at 4 mg/kg, ip single dose relative to control; format: functional, organism-based; set-up: dose 4 mg/kg
Summary of the method: (§3)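 L1210 leukemia, 10⁶ cells implanted ip per mouse. One ip dose given on day 1. Six mice per dose level. Survivors counted at day 30. Median survival time also recorded as %T/C = (MST treated/MST control) × 100, with T/C > 125 taken as significant.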

L1210 [18] = experiment: Antitumor activity against mouse L1210 cells allografted in mouse assessed as mouse survival after 30 days at 2 mg/kg, ip single dose relative to control; format: functional, organism-based; set-up: dose 2 mg/kg; summary of the method: as §3
L1210 [19] = experiment: Antitumor activity against mouse L1210 cells allografted in mouse assessed as mouse survival after 30 days at 1 mg/kg, ip single dose relative to control; format: functional, organism-based; set-up: dose 1 mg/kg; summary of the method: as §3
L1210 [20] = experiment: Antitumor activity against mouse L1210 cells allografted in mouse assessed as mouse survival after 30 days at 16 mg/kg, ip single dose relative to control; format: functional, organism-based; set-up: dose 16 mg/kg; summary of the method: as §3
L1210 [21] = experiment: Antitumor activity against mouse L1210 cells allografted in mouse assessed as tumor inhibition at 4 mg/kg, ip single dose relative to control; format: functional; details: route intraperitoneal
Summary of the method: (§4)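 L1210 leukemia, 10⁶ cells per mouse inoculated ip. Single ip dose given on day 1. Median survival time expressed as %T/C = (MST treated/MST control) × 100, with T/C > 125 counted as significant. Mice surviving at 30 days were recorded, six mice per treatment dose.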

L1210 [22] = experiment: Antitumor activity against mouse L1210 cells allografted in mouse assessed as tumor inhibition at 128 mg/kg, ip single dose relative to control; format: functional; details: route intraperitoneal; summary of the method: as §4
L1210 [23] = experiment: Antitumor activity against mouse L1210 cells allografted in mouse assessed as tumor inhibition at 64 mg/kg, ip single dose relative to control; format: functional; details: route intraperitoneal; summary of the method: as §4
L1210 [24] = experiment: Antitumor activity against mouse L1210 cells allografted in mouse assessed as tumor inhibition at 1 mg/kg, ip single dose relative to control; format: functional; details: route intraperitoneal; summary of the method: as §4
L1210 [25] = experiment: Antitumor activity against mouse L1210 cells allografted in mouse assessed as tumor inhibition at 2 mg/kg, ip single dose relative to control; format: functional; details: route intraperitoneal; summary of the method: as §4
L1210 [26] = experiment: Antitumor activity against mouse L1210 cells allografted in mouse assessed as tumor inhibition at 8 mg/kg, ip single dose relative to control; format: functional; details: route intraperitoneal; summary of the method: as §4
L1210 [27] = experiment: Antitumor activity against mouse L1210 cells allografted in mouse assessed as mouse survival after 30 days at 8 mg/kg, ip single dose relative to control; format: functional, organism-based; set-up: dose 8 mg/kg; summary of the method: as §3
L1210 [28] = experiment: Antitumor activity against mouse L1210 cells allografted in mouse assessed as tumor inhibition at 16 mg/kg, ip single dose relative to control; format: functional; details: route intraperitoneal; summary of the method: as §4
L1210 [29] = experiment: Antitumor activity against mouse L1210 cells allografted in mouse assessed as median survival time at 32 mg/kg, ip single dose relative to control; format: functional; details: route intraperitoneal; summary of the method: as §4
L1210 [30] = experiment: Antitumor activity against mouse L1210 cells allografted in mouse assessed as mouse survival after 30 days at 128 mg/kg, ip single dose relative to control; format: functional, organism-based; set-up: dose 128 mg/kg; summary of the method: as §3
L1210 [31] = experiment: Antitumor activity against mouse L1210 cells allografted in mouse assessed as mouse survival after 30 days at 32 mg/kg, ip single dose relative to control; format: functional, organism-based; set-up: dose 32 mg/kg; summary of the method: as §3

| Structure (SMILES) | T/C (L1210 [1]) [%] | T/C (L1210 [2]) [%] | T/C (L1210 [3]) [%] | Survival (L1210 [4]) | Survival (L1210 [5]) | T/C (L1210 [6]) [%] | T/C (L1210 [7]) [%] | T/C (L1210 [9]) [%] | T/C (L1210 [11]) [%] | Survival (L1210 [12]) | Survival (L1210 [13]) | T/C (L1210 [14]) [%] | Survival (L1210 [17]) | Survival (L1210 [18]) | T/C (L1210 [21]) [%] | T/C (L1210 [25]) [%] | T/C (L1210 [26]) [%] | Survival (L1210 [27]) | T/C (L1210 [28]) [%] | T/C (L1210 [29]) [%] | further results |
| --- | --- | --- | --- | --- | --- | --- | --- | --- | --- | --- | --- | --- | --- | --- | --- | --- | --- | --- | --- | --- | --- |
| O=NN(CCCl)C(=O)N[C@H]1[C@H](O)[C@H](O)[C@H](O)[C@@H]1O | >471 | 186 | 114 | inactive | inactive | 107 | 143 | >471 | 250 | inactive | inactive | 114 |  |  |  |  |  |  |  |  | Survival (L1210 [8]): inactive; Survival (L1210 [10]): Active |
| O=NN(CCCl)C(=O)N[C@H]1[C@H](O)[C@H](O)[C@@H](O)[C@@H]1O | >471 | 171 | 114 | inactive | inactive | 144 | 221 | 243 | 207 | inactive | inactive | 157 |  |  |  |  |  |  |  |  | Survival (L1210 [8]): inactive; Survival (L1210 [15]): inactive |
| O=NN(CCCl)C(=O)N[C@H]1[C@H](O)[C@@H](O)[C@@H](O)[C@@H]1O | 171 | 143 | 107 | inactive | inactive | 100 | 171 | 336 | 229 | inactive | inactive | 114 |  |  |  |  |  |  |  |  | Survival (L1210 [16]): inactive; Survival (L1210 [8]): inactive; Survival (L1210 [10]): inactive |
| O=NN(CCCl)C(=O)N[C@@H]1[C@H](O)[C@H](NC(=O)N(CCCl)N=O)[C@@H](O)[C@H](O)[C@H]1O |  |  |  |  |  |  |  |  |  |  |  |  | inactive | inactive | 114 | 121 | 171 | inactive | 179 | 214 | Survival (L1210 [19]): inactive; Survival (L1210 [20]): inactive; T/C (L1210 [22]): 86%; T/C (L1210 [23]): 250%; T/C (L1210 [24]): 100%; Survival (L1210 [30]): inactive; Survival (L1210 [31]): inactive |
| O=NN(CCCl)C(=O)N[C@H]1[C@@H](O)[C@@H](O)[C@H](NC(=O)N(CCCl)N=O)[C@H](O)[C@@H]1O |  |  |  |  |  |  |  |  |  |  |  |  | inactive | inactive | 136 | 129 | 171 | inactive | >243 | >471 | Survival (L1210 [19]): inactive; Survival (L1210 [20]): inactive; T/C (L1210 [22]): 293%; T/C (L1210 [23]): 286%; T/C (L1210 [24]): 114%; Survival (L1210 [30]): inactive |
| O=NN(CCCl)C(=O)N[C@H]1[C@@H](O)[C@@H](O)[C@H](NC(=O)N(CCCl)N=O)[C@@H](O)[C@@H]1O |  |  |  |  |  |  |  |  |  |  |  |  | inactive | inactive | 171 | 150 | 214 | inactive | >471 | 136 | Survival (L1210 [31]): inactive |
| O=NN(CCCl)C(=O)NCCCl [CARMUSTINE] | >471 | 193 | 100 | inactive | inactive | 100 | 114 | 293 | 193 | inactive | inactive | 100 | inactive | inactive | 143 | 114 | 193 | inactive | 271 | >471 | Survival (L1210 [16]): inactive; Survival (L1210 [10]): Active; Survival (L1210 [15]): inactive |

Source: ChEMBL document CHEMBL3227968, “Synthesis and antitumor activity of water-soluble (2-chloroethyl)nitrosoureas” (1979)
